Laboratory results: ChEMBL document CHEMBL4699439, “Design and development of novel N-(pyrimidin-2-yl)-1,3,4-oxadiazole hybrids to treat cognitive dysfunctions” (Bioorg Med Chem, 2019)
Calls of active or inactive are those of the source. The rule behind the calls is not given here.

How the values were obtained:
[1] = target: Cholinesterase (Homo sapiens, UniProt P06276); experiment: Inhibition of human serum BChE using butyrylthiocholine iodide as substrate preincubated for 10 mins followed by substrate addition and measured for 10 mins by DTNB reagent based Ellman's method; type: cell-free
Method in brief: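 Enzyme is BChE from human serum, 0.02 units/ml in 0.1% gelatin pH 7.4, preincubated with compound 10 min at 37 °C. Then 0.1 M phosphate containing 340 µM DTNB and 550 µM BTCI added. A412 followed 10 min at 37 °C. DMSO ≤1%. IC50 from nonlinear log-inhibitor fit, n=3.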

[2] = Antioxidant activity assessed as DPPH radical scavenging activity at 20 uM after 30 mins under dark condition by DPPH assay relative to control; type: functional
Method in brief: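 Test compound at 20 µM (solution strength) mixed with 0.5 mM DPPH solution and kept in the dark for 30 min. Absorbance read at 517 nm. % inhibition = (A0−At)/A0 × 100. Ascorbic acid used as standard. Run in triplicate.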

[3] = target: T1, Acetylcholinesterase (Homo sapiens, UniProt P22303); experiment: Inhibition of human erythrocyte AChE using acetylthiocholine iodide as substrate preincubated for 10 mins followed by substrate addition and measured for 10 mins by DTNB reagent based Ellman's method; type: tissue-based
[4] = Effective permeability of compound in PBS buffer at pH 7.4 at 25 ug/ml incubated for 20 hrs by PAMPA-BBB assay
[5] = Acute toxicity in Swiss albino mouse assessed as convulsion at 500 mg/kg, po measured for 14 days; type: organism-based; details: in vivo, 336 h, time 14 day
Method in brief: (§1)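 Adult male Swiss albino mice, 25-30 g, dosed orally following OECD 423 at various doses up to 500 mg/kg. Watched at 30 min, 2 h, 4 h and 24 h for autonomic and behavioural changes. Followed for 14 days for tremors, convulsions, salivation, diarrhea, lethargy, sleep and coma.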

[6] = system: Mus musculus; experiment: (§2) Reversal of scopolamine-induced memory cognitive memory impairment in po dosed Swiss albino mouse assessed as increase in spontaneous alteration rate administered once daily for 7 days and administered with scopolamine at 30 mins after compound challenge on 7th day and measured for 5 mins on day 7 by Y-maze test; type: functional, organism-based; details: dose mg/kg 2.5-10, time 7.0 day
Method in brief: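 Male Swiss albino mice, six per group. Compound given p.o. in 0.3% CMC daily for 7 days, at 2.5, 5 or 10 mg/kg. Scopolamine 0.5 mg/kg i.p. given 30 min after the day-7 dose. Each mouse placed in a three-arm Y-maze and arm entries and alternations recorded over 5 min. % alternation = alternations/(total entries−2) × 100.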

[7] = target: T1, Acetylcholinesterase; experiment: Non-competitive inhibition of human erythrocyte AChE using acetylthiocholine iodide as substrate at 0.15 to 0.6 uM preincubated for 10 mins followed by substrate addition and measured for 10 mins by Ellman's method based Line-weaver Burk plot analysis; type: tissue-based
[8] = system: Mus musculus; experiment: as §2, with “transfer latency time” for “spontaneous alteration rate”, “during acquisition trial” for “for 5 mins”, “passive avoidance” for “Y-maze”; type: functional, organism-based; details: dose mg/kg 2.5-10, time 7.0 day
Method in brief: (§3)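 Dosing as for the Y-maze: p.o. in CMC daily for 7 days, scopolamine 0.5 mg/kg i.p. on day 7, six mice per group. Apparatus is a two-compartment lit/dark box. Acquisition begins 5 min after scopolamine, with the mouse held in the lit side for 30 s. Latency to enter the dark side recorded as transfer latency time. No foot shock in the retention trial.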

[9] = system: Mus musculus; experiment: Ex vivo inhibition of Swiss mouse brain AChE using ACTI as substrate at 10 mg/kg, po administered once daily for 7 days and administered with scopolamine at 30 mins after compound challenge on 7th day and measured on day 7 by Ellman's method; type: functional, organism-based; details: time 7.0 day
Method in brief: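 Male Swiss albino mice dosed p.o. daily for 7 days in 0.3% CMC. Scopolamine 0.5 mg/kg i.p. given 30 min after the day-7 dose. Brain homogenate supernatant incubated with 0.1 M phosphate pH 7.4 and DTNB for 10 min at 37 °C. ATCI then added from a 7.5 mM stock. A412 followed for 10 min. Expressed as ACh hydrolysed/min/mg protein (Lowry).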

[10] = system: Mus musculus; experiment: (§4) Antioxidant activity in scopolamine-induced memory impairment Swiss albino mouse model assessed as reduction in scopolamine-induced oxidative stress by measuring increase in total non-protein thiol level at 10 mg/kg, po administered once daily for 7 days and administered with scopolamine at 30 mins after compound challenge on 7th day; type: functional, organism-based; details: time 7.0 day
Method in brief: (§5)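 Male Swiss albino mice, six per group. Compound suspended in 0.3% w/v CMC, given p.o. once daily for 7 days. Scopolamine HBr 0.5 mg/kg i.p., in water, given 30 min after dosing on day 7. After behavioural tests, whole brain homogenised in 10 mM PBS pH 7.4 and supernatant used. Protein by Lowry method. For MDA (TBARS), supernatant incubated 2 h at 37 °C, TCA-precipitated, heated with 0.67% thiobarbituric acid at 50 °C for 10 min, A532, expressed as moles MDA/mg protein. For nonprotein thiol (Sedlak–Lindsay), TCA supernatant in Tris-EDTA pH 8.9 reacted with DTNB, A412 within 5 min, expressed as µM/mg protein.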

[11] = Acute toxicity in Swiss albino mouse assessed as mortality at 500 mg/kg, po observed for 24 hrs; type: organism-based; details: in vivo; method in brief: as §1
[12] = Acute toxicity in Swiss albino mouse assessed as salivation at 500 mg/kg, po measured for 14 days; type: organism-based; details: in vivo, 336 h, time 14 day; method in brief: as §1
[13] = Acute toxicity in Swiss albino mouse assessed as sleep at 500 mg/kg, po measured for 14 days; type: organism-based; details: in vivo, 336 h, time 14 day; method in brief: as §1
[14] = Acute toxicity in Swiss albino mouse assessed as diarrhea at 500 mg/kg, po measured for 14 days; type: organism-based; details: in vivo, 336 h, time 14 day; method in brief: as §1
[15] = Acute toxicity in Swiss albino mouse assessed as tremor at 500 mg/kg, po measured for 14 days; type: organism-based; details: in vivo, 336 h, time 14 day; method in brief: as §1
[16] = system: Mus musculus; experiment: Antioxidant activity in scopolamine-induced memory impairment Swiss albino mouse model assessed as reduction in scopolamine-induced oxidative stress by measuring decrease in malondialdehyde level at 10 mg/kg, po administered once daily for 7 days and administered with scopolamine at 30 mins after compound challenge on 7th day by TBARS assay; type: functional, organism-based; details: time 7.0 day; method in brief: as §5
[17] = target: T1, Acetylcholinesterase; experiment: Inhibition of human AChE-induced amyloid beta(1 to 42) aggregation at Abeta:compound concentration ratio of 1:2 incubated for 48 hrs by thioflavin-T fluorescence method
Method in brief: (§6)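 Aβ1-42 (10 µM) incubated with hAChE ([…]) with or without compound (5, 10 and 20 µM) at 37 °C for 48 h, DMSO below 1%. ThT then added at 5 µM. Fluorescence read at ex 485/em 528 nm. % inhibition taken from intensities with vs without inhibitor. Run in triplicate.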

[18] = target: T1, Acetylcholinesterase; experiment: Inhibition of human AChE-induced amyloid beta(1 to 42) aggregation incubated for 48 hrs by thioflavin-T fluorescence method; details: dose microM 5-20, time 48.0 hrs; method in brief: as §6
[19] = Acute toxicity in Swiss albino mouse assessed as feeding behavior at 500 mg/kg, po observed for 24 hrs; type: organism-based; details: in vivo; method in brief: as §1
[20] = in vitro; details: human, SH-SY5Y cells
[21] = Acute toxicity in Swiss albino mouse assessed as lacrimation at 500 mg/kg, po observed for 24 hrs; type: organism-based; details: in vivo; method in brief: as §1
[22] = system: Mus musculus; experiment: as §4, with “SOD” for “total non-protein thiol”; type: functional, organism-based; details: time 7.0 day
Method in brief: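 Same mouse dosing and brain supernatant preparation as the oxidative-stress assays. For SOD, supernatant mixed with reagent containing 0.1 mM EDTA, 24 µM NBT and 50 mM Na2CO3, plus hydroxylamine hydrochloride. Assay at pH 10.2, absorbance read at 560 nm.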

[23] = system: Mus musculus; experiment: as §2, with “transfer latency time” for “spontaneous alteration rate”, “during retention trial” for “for 5 mins”, “passive avoidance” for “Y-maze”; type: functional, organism-based; details: dose mg/kg 2.5-10, time 7.0 day; method in brief: as §3
[24] = target: Cholinesterase (Equus caballus, UniProt P81908); experiment: Inhibition of equine serum BChE using butyrylthiocholine iodide as substrate incubated for 30 mins followed by substrate addition and measured for 20 mins by Ellman's method
[25] = target: Acetylcholinesterase (Electrophorus electricus, UniProt O42275); experiment: Inhibition of recombinant Electric eel AChE incubated for 15 mins by amplex red reagent based fluorescence assay
[26] = system: SH-SY5Y; experiment: Neuroprotection against amyloid beta (25 to 35)-induced toxicity in human SH-SY5Y cells assessed as cell viability at 10 uM preincubated for 2 hrs followed by incubation with amyloid beta (25 to 35) for 24 hrs relative to control; type: functional; details: time 26 hrs, read-out: Activity

T1 sequence (P22303 whole entry): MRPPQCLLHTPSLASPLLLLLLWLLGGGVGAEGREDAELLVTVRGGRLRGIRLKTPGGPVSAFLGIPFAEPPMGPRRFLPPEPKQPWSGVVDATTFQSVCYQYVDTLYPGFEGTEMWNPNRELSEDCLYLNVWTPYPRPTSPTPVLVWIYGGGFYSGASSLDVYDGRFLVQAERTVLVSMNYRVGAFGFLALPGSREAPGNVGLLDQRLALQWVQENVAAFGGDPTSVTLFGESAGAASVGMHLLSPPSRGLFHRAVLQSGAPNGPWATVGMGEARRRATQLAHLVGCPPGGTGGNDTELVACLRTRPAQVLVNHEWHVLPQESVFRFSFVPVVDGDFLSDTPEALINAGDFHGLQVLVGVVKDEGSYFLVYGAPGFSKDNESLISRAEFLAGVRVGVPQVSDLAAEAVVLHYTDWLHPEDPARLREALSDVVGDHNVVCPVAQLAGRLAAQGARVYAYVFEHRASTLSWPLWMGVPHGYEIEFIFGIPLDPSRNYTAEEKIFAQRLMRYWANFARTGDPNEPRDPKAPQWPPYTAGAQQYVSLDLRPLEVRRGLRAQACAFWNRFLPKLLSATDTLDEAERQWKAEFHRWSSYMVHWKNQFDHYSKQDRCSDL
Sequence of Cholinesterase (Homo sapiens, UniProt P06276) (P06276 whole entry): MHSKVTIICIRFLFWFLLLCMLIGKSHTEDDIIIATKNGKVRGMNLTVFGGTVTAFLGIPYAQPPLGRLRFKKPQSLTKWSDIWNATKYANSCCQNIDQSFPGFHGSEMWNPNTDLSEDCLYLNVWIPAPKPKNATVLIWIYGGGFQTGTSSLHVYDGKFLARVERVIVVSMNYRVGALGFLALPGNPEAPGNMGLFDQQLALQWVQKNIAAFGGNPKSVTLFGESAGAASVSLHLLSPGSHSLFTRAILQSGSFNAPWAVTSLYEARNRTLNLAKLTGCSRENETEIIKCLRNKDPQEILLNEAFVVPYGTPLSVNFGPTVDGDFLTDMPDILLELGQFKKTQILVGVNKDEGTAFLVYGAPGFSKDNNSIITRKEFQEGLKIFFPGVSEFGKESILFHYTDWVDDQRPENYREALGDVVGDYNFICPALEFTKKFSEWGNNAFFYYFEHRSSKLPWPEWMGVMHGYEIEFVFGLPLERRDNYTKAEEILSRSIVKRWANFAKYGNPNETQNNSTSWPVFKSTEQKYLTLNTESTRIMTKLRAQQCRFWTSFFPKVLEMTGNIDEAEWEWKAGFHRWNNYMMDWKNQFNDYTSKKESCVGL
Sequence of Acetylcholinesterase (Electrophorus electricus, UniProt O42275) (O42275 whole entry): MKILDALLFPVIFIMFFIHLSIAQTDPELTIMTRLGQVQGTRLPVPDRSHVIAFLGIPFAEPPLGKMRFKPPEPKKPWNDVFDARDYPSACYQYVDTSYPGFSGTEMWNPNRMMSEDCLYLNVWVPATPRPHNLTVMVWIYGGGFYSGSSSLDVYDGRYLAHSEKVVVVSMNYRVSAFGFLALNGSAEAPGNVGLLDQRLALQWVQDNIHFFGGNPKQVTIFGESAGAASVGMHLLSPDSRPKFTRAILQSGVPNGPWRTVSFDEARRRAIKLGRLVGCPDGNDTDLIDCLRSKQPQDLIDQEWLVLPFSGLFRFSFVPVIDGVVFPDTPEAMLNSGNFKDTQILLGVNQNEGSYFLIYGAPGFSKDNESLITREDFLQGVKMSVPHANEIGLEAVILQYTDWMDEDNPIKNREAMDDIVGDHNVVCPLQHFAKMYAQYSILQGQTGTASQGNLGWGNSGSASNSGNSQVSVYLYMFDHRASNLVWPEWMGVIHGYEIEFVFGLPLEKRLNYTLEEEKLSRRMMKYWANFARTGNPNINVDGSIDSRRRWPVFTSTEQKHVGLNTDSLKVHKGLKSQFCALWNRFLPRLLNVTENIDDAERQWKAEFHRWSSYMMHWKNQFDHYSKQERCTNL
Sequence of Cholinesterase (Equus caballus, UniProt P81908) (P81908 whole entry): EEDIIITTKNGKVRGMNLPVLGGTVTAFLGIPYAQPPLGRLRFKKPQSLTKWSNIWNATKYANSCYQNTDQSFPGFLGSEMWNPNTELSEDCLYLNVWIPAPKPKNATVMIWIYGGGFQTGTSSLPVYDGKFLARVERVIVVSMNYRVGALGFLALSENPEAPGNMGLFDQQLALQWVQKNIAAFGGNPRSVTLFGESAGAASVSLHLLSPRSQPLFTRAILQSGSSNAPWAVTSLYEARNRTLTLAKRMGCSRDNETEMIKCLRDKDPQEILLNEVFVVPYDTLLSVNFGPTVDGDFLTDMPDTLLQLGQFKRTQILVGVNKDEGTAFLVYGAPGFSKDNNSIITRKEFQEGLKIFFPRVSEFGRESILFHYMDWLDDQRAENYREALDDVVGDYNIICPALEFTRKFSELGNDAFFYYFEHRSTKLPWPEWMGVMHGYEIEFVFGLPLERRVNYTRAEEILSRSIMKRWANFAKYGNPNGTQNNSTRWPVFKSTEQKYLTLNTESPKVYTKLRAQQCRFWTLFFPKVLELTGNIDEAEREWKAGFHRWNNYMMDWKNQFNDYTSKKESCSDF

| Structure (SMILES) | IC50 [1] [µM] | inhibition [2] [%] | IC50 [3] [µM] | further results |
| --- | --- | --- | --- | --- |
| Clc1ccc(-c2nnc(Nc3ncccn3)o2)cc1 | > 50.1 | 46.2 | 2.88 | – |
| Brc1ccc(-c2nnc(Nc3ncccn3)o2)cc1 | 22.9 | 47.8 | 3.72 | – |
| COc1ccc(-c2nnc(Nc3ncccn3)o2)cc1OC | > 50.1 | 49.5 | 1.91 | – |
| Cc1ccc(-c2nnc(Nc3ncccn3)o2)cc1 | > 50.1 | < 20 | 1.62 | – |
| O=C1O[C@H]([C@@H](O)CO)C(O)=C1O | – | 64.6 | – | – |
| COc1ccc(-c2nnc(Nc3ncccn3)o2)cc1 | > 50.1 | 45.8 | 1.55 | – |
| Oc1ccc(-c2nnc(Nc3ncccn3)o2)cc1 | > 50.1 | 63.4 | 1.74 | Papp at 20 h, 25 ug/ml [4]: 3.23 ×10⁻⁶ cm/s |
| c1cnc(Nc2nnc(-c3cccc4ccccc34)o2)nc1 | 12 | 60 | 0.302 | Activity [5]: Non-Toxic; Activity [6]: Dose-dependent effect; Ki [7]: 0.17 µM; Activity [8]: Dose-dependent effect; inhibition [9]: Active; Activity [10]: Active; Activity [11]: Non-Toxic; Activity [12]: Non-Toxic; Activity [13]: Non-Toxic; Activity [14]: Non-Toxic; Activity [15]: Non-Toxic; Activity [16]: Active; inhibition [17]: Active; inhibition [18]: Dose-dependent effect; Activity [19]: Non-Toxic; IC50 at 24 h [20]: 79.4 µM; Activity [21]: Non-Toxic; Papp at 20 h, 25 ug/ml [4]: 5.82 ×10⁻⁶ cm/s; Activity [22]: Active; Activity [23]: Dose-dependent effect |
| C#CCOc1ccc(-c2cc(-c3ccc(OCCN4CCOCC4)cc3)nc(N)n2)cc1 | – | – | – | IC50 [24]: 0.666 µM; IC50 [25]: 0.304 µM |
| Fc1ccc(-c2nnc(Nc3ncccn3)o2)cc1 | > 50.1 | 41.9 | 2.4 | – |
| c1ccc(-c2nnc(Nc3ncccn3)o2)cc1 | > 50.1 | 51.4 | 2.04 | – |
| Clc1ccccc1-c1nnc(Nc2ncccn2)o1 | > 50.1 | < 20 | > 5.01 | – |
| O=[N+]([O-])c1ccccc1-c1nnc(Nc2ncccn2)o1 | > 50.1 | 51.8 | 3.39 | – |
| COc1cc2c(cc1OC)C(=O)C(CC1CCN(Cc3ccccc3)CC1)C2 (configuration not stated) | – | < 20 | – | – |
| O=[N+]([O-])c1ccc(-c2nnc(Nc3ncccn3)o2)cc1 | > 50.1 | < 20 | > 5.01 | – |
| Brc1ccc(CSc2nnc(CSc3nc4ccccc4s3)o2)cc1 | – | – | – | viability at 10 µM [26]: 95.7% |
| Oc1ccccc1-c1nnc(Nc2ncccn2)o1 | > 50.1 | 58.8 | > 5.01 | – |
| COc1cc(-c2nnc(Nc3ncccn3)o2)cc(OC)c1OC | > 50.1 | 57.7 | 1.23 | Papp at 20 h, 25 ug/ml [4]: 4.21 ×10⁻⁶ cm/s |
| Brc1cccc(-c2nnc(Nc3ncccn3)o2)c1 | 20.4 | 47.9 | 3.31 | – |
